The RNAGym collection of RNA variant scans (doi:10.1126/science.aae0568)
This sample holds only a part of the variants without activity.

B1: tRNA (parent)
chain: GUUCCGUUGGCGUAAUGGUAACGCGUCUCCCUCCUAAGGAGAAGACUGCGGGUUCGAGUCCCGUACGGAACG

Variants of: B1
Experiment: yeast fitness relative to wild type (ratio to wild type); higher = fitter; tRNA-Arg(CCU), competitive growth, 37 C, YPD
Method in brief: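 Changes in genotype frequencies gave Darwinian fitness relative to wild type. Frequencies were read by 100-nucleotide paired-end sequencing of gene amplicons before and after pooled Saccharomyces cerevisiae strains, carrying tRNA-Arg(CCU) gene variants at the native locus, were competed in YPD at 37°C for 24 hours in six replicates. A genotype was kept only with ≥ 100 starting reads, and estimates < 0.5 were set to 0.5.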

Going from GUUCCGUUGGCGUAAUGGUAGCGCGUCUUCCUCCUAAGGAGAAGACUGCGGGUUCGAGUCCCGUACGGAACG [A21G C29U] to GUUCCGUUGGCAUAAUGGUAACGCGUAUUCCUCCUAAGGAGAAGACUGCGGGUUCGAGUCCCGUACGGAACG [G12A C27A C29U], the yeast fitness rises from 0.944 to 0.981.

First: GUUCUGUUGGCGUAAUGGUAACGCGUCUCCCUCCUAAGCAGAAGACUGCGGGUUCGAGUCCCGUACGGAACG [C5U G39C]
Second: GUUCCGUUGGCGUAAUGGUAACGCGUCUCACUCCUAAGGAGAAGACUGCGGGUUCGAGGCCCGUACGGAACG [C30A U59G]
The yeast fitness of the first is lower: 0.769 for the first, 0.775 for the second.

GUUCCGUUGGCGUAAUGGUAACGCGUCUUCCCCCUAAGGAGAAGACUGCGGGUUCGAGUCCUGUACGGAUCG [C29U U32C C62U A70U] and GUUCCGUUGGCGUAAUGGUUACGCGUCUCCCUCCUAAGGAGAAGACUGCGAGUUCGAGUCGCGUACGGAACG [A20U G51A C61G] cannot be ordered by yeast fitness: no more than 0.5 for the first, no more than 0.5 for the second.

First: GUUCCGUUGGUGUAAUGGUAACGCGUCUCCCUCCUAAGGAGAAGACUGAGGGUUCGCGUCCCGUACGGAACG [C11U C49A A57C]
Second: GUUCCGUUGGCGUAAUGGUAACGCGUCUCCCUCCUAAGGAGUCGACUGCGGGUUCGAGUCCCGUACGGAACG [A42U A43C]
The yeast fitness of the first is lower: no more than 0.5 for the first, 0.994 for the second.

GAUCCGUUGGCGUAAUGGUACAGCGUCUUCCUCCUAAGGAGAAGACUGGGGGUUCGAGUCCCGUACGGAACG [U2A A21C C22A C29U C49G] and GUUCCGUUGGCGUAAUGGUAACGCGUCCCCCUCCUAAGGAGAAGACUGCGGGUUCGAGUCCGGUAGGGAACG [U28C C62G C66G] cannot be ordered by yeast fitness: no more than 0.5 for the first, no more than 0.5 for the second.

Compared with GUUCCGUUGGCGUAAUGGCAACGCGUCUCCCUCCUAAGGAGAAGACUGCGGGUUCGAGUCGCGUACGGAACG [U19C C61G], GUUCCGUUGGCGUAAUGGUAACGCGUCUCCCUCCUAGGGAGAAGACUGCGGGUUCGAGUCCCGUACGGACCG [A37G A70C] is higher in yeast fitness: 0.691 for the first, 0.76 for the second.

GUUCCGCUGGCGUAAUGGUUACGCGUCUUGCUCAAAAGGAGAAGACUGCGGGUUCGAGUCCCGUAAGGAACG [U7C A20U C29U C30G C34A U35A C66A] and GUUCCGUUGGCGUAAUGGUAACGCGUCUCCCUCCUAAAGGGAAGACUGUGGGUUCGAGUCCCGUAAGGAACG [G38A A40G C49U C66A] cannot be ordered by yeast fitness: no more than 0.5 for the first, no more than 0.5 for the second.

Compared with GUUCGGUUGGUGUAAUGGUAACGCCUCUCCCUCCUAAGGAGAAGACUGCGGUUUCGAGUCCCGUACGGAACG [C5G C11U G25C G52U], GUUCCGUUGGCGUAAUGGUAACGCGUCUCCCUCCUAAGCAGAAGACUGCGGGUUCGAGAGCCGUACGGAACG [G39C U59A C60G] is lower in yeast fitness: 0.618 for the first, 0.541 for the second.

Compared with GUUCCGUUCGCGUCUUGGUAACACGUCUCCCUCAUAAGGAGAAGACUGCGGCUUCGAGUCCCCUACGGAACG [G9C A14C A15U G23A C34A G52C G63C], GUUCCGUUGGCGUAAUGGUAACGCGUAUCCCUCCUAACGAGAAGACUGCGGGUUCGAGUCCCGUACGGAACG [C27A G38C] is higher in yeast fitness: 0.585 for the first, 0.609 for the second.

Compared with GUUCCGUUGGCGUAGUAGUAACGCGUCUCCCUCCUAAGGAGAAGACUGCGGGUUCGAGUCCCGUACGGCACG [A15G G17A A69C], GUUCCGUUGGCGUGAUGGUAACGCGUCUCCCUCCUAAGGAGGAGACUCCGGGUUCGAGUCCCGUACGGAACG [A14G A42G G48C] is lower in yeast fitness: 0.586 for the first, 0.568 for the second.

GUUCCGUUGGCGUAAUGGUAAGGCGUCUCCCUCCUAAGGAGAAGACAGCGGAUUCGAGUCCCGUACGGAACG [C22G U47A G52A] and GUUCCGUUGGCGUAAUGGUAAGGCGUCUACCUCCUAAGGAGAAGACUGCGGGAUCGAGUCCCGUAUGGAACG [C22G C29A U53A C66U] cannot be ordered by yeast fitness: no more than 0.5 for the first, no more than 0.5 for the second.

First: GUUCCGUUGGCGUAAUGGUAACGCGUCUCCGUCCUAAGGAGAAGACUGCGCGUUCGAGUCUCGUACGGAACG [C31G G51C C61U]
Second: GUUCCGUUGGCGUAAUGGUAACGGGUCUCCCUCCUAGGGAGAAGACUGCGGGUUCGAGACCCGUACAGAACG [C24G A37G U59A G67A]
The yeast fitness of the first is lower: no more than 0.5 for the first, 0.548 for the second.

First: GUUCCGUUGGCGUCAUAGUAACGCGUCUCCCUCCUAAGGAGAAGACUGCGGGUUCGAGUCCCGUACGGAACG [A14C G17A]
Second: GCUCCGUUGGCGUAAUGGUAACGCGUCUUCCUCCUAAGGAGAAGAGUGCGACUUCGAGUCCCGUACGGAACG [U2C C29U C46G G51A G52C]
The yeast fitness of the first is higher: 0.679 for the first, 0.557 for the second.

First: GUUCCGUUGGGGUAUUGGUAACGCGUCUCCCUCCUAAGGAGAAGACUGCGGGUUCGAGUCCCGUCCGGAACG [C11G A15U A65C]
Second: GUUCCGUUGGCGUAAUGGUCACGCGUCUCGCUGCUAAGGAGAAGACUGCGGGUUCGAGUCCCGUACGGAACG [A20C C30G C33G]
The yeast fitness of the first is higher: 0.544 for the first, no more than 0.5 for the second.

Compared with GUUCCGUUGGCGCAAUGGUAACGCGGCUCCCUCCCAAGGAGAAGACUGCGGGUUCGAGUCCCAUACGGAGCG [U13C U26G U35C G63A A70G], GUUCCGUUGGCGUAAUGGUAACGCGUCUCCCUCCUAACGAGAAGACUCCGGGUUCGAGUCCCGUACGGAACG [G38C G48C] is higher in yeast fitness: no more than 0.5 for the first, 0.722 for the second.

Going from GUUCCGUUGGAGUAAUGGUAACGCGUCUCCCUCCUAAGGAGAAGACUGCGGGAUCGAGUCCCGUACGGAACG [C11A U53A] to GUUCCGUUGGCGUAAUGGUAACGCGUCUCCUUCCUAAGGAGGAGACUGCGGGUUUGAGUCCCGUACGGAACG [C31U A42G C55U], the yeast fitness falls from 0.59 to 0.511.

Going from GUUCCAUUGGCGUAAUGGUAACGCGUCUCGCUCCUAAGGAGAAGACUGCGGGUUGGAGUCCCGUACGGAACG [G6A C30G C55G] to GUUCCGUUGGCGUAGUGGCAACGCGUCUCCCUCCUAUGGAGAAGACUGUGAGUUCGAGUCCCGUACGGAACG [A15G U19C A37U C49U G51A], the yeast fitness rises from no more than 0.5 to 0.555.

GUACCGUUGGCGUAAUGGUAACGCGUCUCCCUCCUAAGGAGAAGACUCCGGGUCAGAGUCCCGUACGGAACG [U3A G48C U54C C55A] and GUGCCGUUGGAGUAAUGGUAACCCGUCUCCCUCCUAAGGAGAAGACUGCGGCUUCGAGUCCCGUACGGAACG [U3G C11A G23C G52C] cannot be ordered by yeast fitness: no more than 0.5 for the first, no more than 0.5 for the second.

Compared with GAUCCGUUGGCGUAAUGGUAACGCAUCUCCCUCCUAAGGAGAAGACUGCGGGUUCGAGUCCCGUACGAAACG [U2A G25A G68A], GUUCCGUUGGAGUAAUGGUAACGCGUUUCCCUUCCAAGGAGAAGACUGCGGGUUCGUGUCCCGUACGGAACG [C11A C27U C33U U35C A57U] is lower in yeast fitness: 0.64 for the first, no more than 0.5 for the second.
